Data taken from ChEMBL document CHEMBL3526116, “Toxicological evaluation of acyl glucuronides of nonsteroidal anti-inflammatory drugs using human embryonic kidney 293 cells stably expressing human UDP-glucuronosyltransferase and human hepatocytes” (Drug Metab Dispos, 2011).
Each block holds one molecule with its values, some of them ahead of it.

Experiments:
[1] = molecular target: T1, UDP-glucuronosyltransferase 1A3 (Homo sapiens, UniProt P35503); test: Activity of human UGT1A3 expressed in HEK293 cells assessed as enzyme-mediated compound formation in cell culture medium treated with diclofenac at 0.1 mM by LC-MS/MS analysis; type: ADME, cell-based; settings: hek293, 100 µM, TDE = time-dependent effect
T1 sequence (P35503 whole entry): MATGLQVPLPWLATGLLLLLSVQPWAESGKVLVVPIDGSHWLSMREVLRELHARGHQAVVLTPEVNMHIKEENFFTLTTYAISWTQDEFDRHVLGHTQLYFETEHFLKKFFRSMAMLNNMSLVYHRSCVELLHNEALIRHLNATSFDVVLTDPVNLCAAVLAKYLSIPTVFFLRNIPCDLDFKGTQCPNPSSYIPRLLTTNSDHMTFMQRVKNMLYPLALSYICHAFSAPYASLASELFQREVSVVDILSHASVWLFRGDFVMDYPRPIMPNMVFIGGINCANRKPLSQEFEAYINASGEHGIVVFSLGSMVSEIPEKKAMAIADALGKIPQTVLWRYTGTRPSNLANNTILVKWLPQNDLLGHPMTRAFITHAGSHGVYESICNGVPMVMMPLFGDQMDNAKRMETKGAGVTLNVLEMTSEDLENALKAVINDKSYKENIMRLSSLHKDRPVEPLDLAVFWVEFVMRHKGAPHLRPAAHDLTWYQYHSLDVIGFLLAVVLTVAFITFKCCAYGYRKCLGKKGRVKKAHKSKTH
How it was run: (§1)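 HEK293 stably expressing human UGT1A3 (G418-selected), 2 x 10^5 cells/well in 1 mL DMEM with 0.5% FBS, exposed immediately to drug for 6, 12 or 24 h; DMSO ≤0.1% final. Cells and medium separated by centrifugation, cell fraction resuspended in PBS; aliquots mixed 1:1 with methanol/acetic acid (100:1), spun, supernatant analysed by LC-MS/MS. Triplicate determinations, mean ± SD.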

[2] = Drug level in cell culture medium treated with diclofenac at 0.1 mM measured at 6 hrs by LC-MS/MS analysis in presence of acyl glucuronidation inhibitor (-)-borneol; type: physicochemical; settings: 100 µM
[3] = molecular target: T1, UDP-glucuronosyltransferase 1A3; test: Activity of human UGT1A3 expressed in HEK293 cells assessed as enzyme-mediated compound formation per 2 x 10^5 cells treated with diclofenac at 0.1 mM measured at 24 hrs by LC-MS/MS analysis; type: ADME, cell-based; settings: hek293, 24 h, 100 µM; how it was run: as §1
[4] = tested on: Hepatocyte; test: Drug level in human hepatocytes assessed per 2 x 10^5 cells treated with diclofenac at 0.1 mM measured at 6 hrs by LC-MS/MS analysis in absence of acyl glucuronidation inhibitor (-)-borneol; type: ADME, cell-based; settings: 100 µM
[5] = Drug level in cell culture medium treated with diclofenac at 0.1 mM measured at 6 hrs by LC-MS/MS analysis in absence of acyl glucuronidation inhibitor (-)-borneol; type: physicochemical; settings: 100 µM
[6] = molecular target: T1, UDP-glucuronosyltransferase 1A3; test: Activity of human UGT1A3 expressed in HEK293 cells assessed as enzyme-mediated compound formation in cell culture medium treated with diclofenac at 0.1 mM measured at 6 to 24 hrs by LC-MS/MS analysis; type: ADME, cell-based; settings: hek293, 100 µM; how it was run: as §1
[7] = tested on: Hepatocyte; test: Drug level in human hepatocytes assessed per 2 x 10^5 cells treated with diclofenac at 0.1 mM measured at 6 hrs by LC-MS/MS analysis in presence of acyl glucuronidation inhibitor (-)-borneol; type: ADME, cell-based; settings: 100 µM
[8] = tested on: Hepatocyte; test: Drug level in human hepatocytes assessed per 2 x 10^5 cells treated with ketoprofen at 1 mM measured at 6 hrs by LC-MS/MS analysis in absence of acyl glucuronidation inhibitor (-)-borneol; type: ADME, cell-based; settings: 1000 µM
[9] = tested on: Hepatocyte; test: Drug level in human hepatocytes assessed per 2 x 10^5 cells treated with ketoprofen at 1 mM measured at 6 hrs by LC-MS/MS analysis in presence of acyl glucuronidation inhibitor (-)-borneol; type: ADME, cell-based; settings: 1000 µM
[10] = tested on: Nucleic Acid; test: Ratio of drug level in human hepatocytes to HEK293 cells expressing UGT1A3 treated with ketoprofen at 1 mM; type: ADME, cell-based, Hepatocyte; settings: 1000 µM
How it was run: (§2)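 Acyl glucuronide in cell fraction (pmol/2 x 10^5 cells) by LC-MS/MS after 6 h exposure in human hepatocytes without (-)-borneol, set against HEK/UGT1A3 cells (2 x 10^5 cells/well, DMEM with 0.5% FBS) exposed to the same drug level; cells pelleted at 3000 x g, resuspended in PBS, extracted with methanol/acetic acid.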

[11] = Drug level in cell culture medium treated with ketoprofen at 1 mM measured at 6 hrs by LC-MS/MS analysis in absence of acyl glucuronidation inhibitor (-)-borneol; type: physicochemical; settings: 1000 µM
[12] = molecular target: T1, UDP-glucuronosyltransferase 1A3; test: Activity of human UGT1A3 expressed in HEK293 cells assessed as enzyme-mediated compound formation in cell culture medium treated with ketoprofen at 1 mM measured at 6 to 24 hrs by LC-MS/MS analysis; type: ADME, cell-based; settings: hek293, 1000 µM; how it was run: as §1
[13] = Drug level in cell culture medium treated with ketoprofen at 1 mM measured at 6 hrs by LC-MS/MS analysis in presence of acyl glucuronidation inhibitor (-)-borneol; type: physicochemical; settings: 1000 µM
[14] = molecular target: T1, UDP-glucuronosyltransferase 1A3; test: Activity of human UGT1A3 expressed in HEK293 cells assessed as enzyme-mediated compound formation per 2 x 10^5 cells treated with ketoprofen at 1 mM measured at 24 hrs by LC-MS/MS analysis; type: ADME, cell-based; settings: hek293, 24 h, 1000 µM; how it was run: as §1
[15] = molecular target: T1, UDP-glucuronosyltransferase 1A3; test: Activity of human UGT1A3 expressed in HEK293 cells assessed as enzyme-mediated compound formation in cell culture medium treated with ketoprofen at 1 mM by LC-MS/MS analysis; type: ADME, cell-based; settings: hek293, 1000 µM, TDE = time-dependent effect; how it was run: as §1
[16] = tested on: Hepatocyte; test: Drug level in human hepatocytes assessed per 2 x 10^5 cells treated with naproxen at 1 mM measured at 6 hrs by LC-MS/MS analysis in presence of acyl glucuronidation inhibitor (-)-borneol; type: ADME, cell-based; settings: 1000 µM
[17] = Drug level in cell culture medium treated with naproxen at 1 mM measured at 6 hrs by LC-MS/MS analysis in presence of acyl glucuronidation inhibitor (-)-borneol; type: physicochemical; settings: 1000 µM
[18] = molecular target: T1, UDP-glucuronosyltransferase 1A3; test: Activity of human UGT1A3 expressed in HEK293 cells assessed as enzyme-mediated compound formation in cell culture medium treated with naproxen at 1 mM by LC-MS/MS analysis; type: ADME, cell-based; settings: hek293, 1000 µM, TDE = time-dependent effect; how it was run: as §1
[19] = tested on: Nucleic Acid; test: Ratio of drug level in human hepatocytes to HEK293 cells expressing UGT1A3 treated with naproxen at 1 mM; type: ADME, cell-based, Hepatocyte; settings: 1000 µM; how it was run: as §2
[20] = molecular target: T1, UDP-glucuronosyltransferase 1A3; test: Activity of human UGT1A3 expressed in HEK293 cells assessed as enzyme-mediated compound formation per 2 x 10^5 cells treated with naproxen at 1 mM measured at 24 hrs by LC-MS/MS analysis; type: ADME, cell-based; settings: hek293, 24 h, 1000 µM; how it was run: as §1
[21] = tested on: Hepatocyte; test: Drug level in human hepatocytes assessed per 2 x 10^5 cells treated with naproxen at 1 mM measured at 6 hrs by LC-MS/MS analysis in absence of acyl glucuronidation inhibitor (-)-borneol; type: ADME, cell-based; settings: 1000 µM
[22] = Drug level in cell culture medium treated with naproxen at 1 mM measured at 6 hrs by LC-MS/MS analysis in absence of acyl glucuronidation inhibitor (-)-borneol; type: physicochemical; settings: 1000 µM
[23] = molecular target: T1, UDP-glucuronosyltransferase 1A3; test: Activity of human UGT1A3 expressed in HEK293 cells assessed as enzyme-mediated compound formation in cell culture medium treated with naproxen at 1 mM measured at 6 to 24 hrs by LC-MS/MS analysis; type: ADME, cell-based; settings: hek293, 1000 µM; how it was run: as §1

Drug metabolism [1]: tde
Drug metabolism [2]: 610.5 pmol/mL
Drug metabolism [3]: 3.8 pmol
Drug metabolism [4]: 59.6 pmol
Drug metabolism [5]: 2816.1 pmol/mL
Drug metabolism [6]: 104 pmol/mL
Drug metabolism [7]: 15.1 pmol
Compound: O=C(Cc1ccccc1Nc1c(Cl)cccc1Cl)O[C@@H]1O[C@H](C(=O)O)[C@@H](O)[C@H](O)[C@H]1O

Drug metabolism [8]: 6.8 pmol
Drug metabolism [9]: 1.7 pmol
Ratio [10]: 6
Drug metabolism [11]: 436.8 pmol/mL
Drug metabolism [12]: 6.3 pmol/mL
Drug metabolism [13]: 54.9 pmol/mL
Drug metabolism [14]: 0.2 pmol
Drug metabolism [15]: tde
Compound: CC(C(=O)O[C@@H]1O[C@H](C(=O)O)[C@@H](O)[C@H](O)[C@H]1O)c1cccc(C(=O)c2ccccc2)c1 (stereo partly drawn)

Drug metabolism [16]: 10.3 pmol
Drug metabolism [17]: 393.7 pmol/mL
Drug metabolism [18]: tde
Ratio [19]: 6
Drug metabolism [20]: 4.5 pmol
Drug metabolism [21]: 33.6 pmol
Drug metabolism [22]: 1323.9 pmol/mL
Drug metabolism [23]: 137 pmol/mL
Compound: COc1ccc2cc([C@H](C)C(=O)O[C@@H]3O[C@H](C(=O)O)[C@@H](O)[C@H](O)[C@H]3O)ccc2c1
